Source: PMC4381552 (Cell reports, 2014)

Experiments:
[1] = target: wild-type (WT) hSTING (Homo sapiens, UniProt Q86WV6, H232R); assay: ITC binding of DMXAA to STING CTD; details: 25°C
[2] = target: hSTING^group1 (aa 140-379) (Homo sapiens, UniProt Q86WV6, E174G/H185L/H232R/L189M/Q196R/R191S/T181M/V194G/Y182F/Y186H); assay: ITC binding of DMXAA to STING CTD; details: 25°C
[3] = target: hSTING^group3 (Homo sapiens, UniProt Q86WV6, A300E/A302V/D297E/H232R/Q276K/Q306R/S275A/Y274D); assay: ITC binding of DMXAA to STING CTD; details: 25°C
hSTING^group3, sequence (Q86WV6 140-379 H232R/Y274D/S275A/Q276K/D297E/A300E/A302V/Q306R): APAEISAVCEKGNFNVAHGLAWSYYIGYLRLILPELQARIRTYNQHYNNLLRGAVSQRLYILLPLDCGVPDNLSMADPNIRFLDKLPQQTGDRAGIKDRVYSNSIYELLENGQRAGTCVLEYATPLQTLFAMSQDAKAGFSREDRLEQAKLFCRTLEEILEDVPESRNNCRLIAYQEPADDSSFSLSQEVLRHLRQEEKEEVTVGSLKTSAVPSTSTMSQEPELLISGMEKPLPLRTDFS

[4] = target: hSTING^group4 (Homo sapiens, UniProt Q86WV6, A350V/E362R/E369D/F378L/G344N/H232R/K347M/K370Q/L346P/M357L/S345A/S353P/S379I/T354P/T356V/V343M/V351A); assay: ITC binding of DMXAA to STING CTD; details: 25°C
hSTING^group4, sequence (Q86WV6 140-379 with the stated changes): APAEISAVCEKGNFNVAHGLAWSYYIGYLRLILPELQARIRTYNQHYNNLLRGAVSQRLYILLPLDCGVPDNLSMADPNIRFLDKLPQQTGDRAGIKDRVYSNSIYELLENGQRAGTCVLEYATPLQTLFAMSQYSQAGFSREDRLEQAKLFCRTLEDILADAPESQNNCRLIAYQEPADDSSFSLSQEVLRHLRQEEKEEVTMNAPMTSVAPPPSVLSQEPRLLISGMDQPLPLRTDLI

[5] = target: hSTING^group2 (Homo sapiens, UniProt Q86WV6, D237N/G230I/H232R/I244V/K224M/L222R/T229N); assay: IFN-β luciferase reporter assay in transfected 293T cells; assay type: cell-based; details: 0.18 mM DMXAA (50 μg/ml), 12 hr
hSTING^group2, sequence (Q86WV6 whole entry L222R/K224M/T229N/G230I/H232R/D237N/I244V): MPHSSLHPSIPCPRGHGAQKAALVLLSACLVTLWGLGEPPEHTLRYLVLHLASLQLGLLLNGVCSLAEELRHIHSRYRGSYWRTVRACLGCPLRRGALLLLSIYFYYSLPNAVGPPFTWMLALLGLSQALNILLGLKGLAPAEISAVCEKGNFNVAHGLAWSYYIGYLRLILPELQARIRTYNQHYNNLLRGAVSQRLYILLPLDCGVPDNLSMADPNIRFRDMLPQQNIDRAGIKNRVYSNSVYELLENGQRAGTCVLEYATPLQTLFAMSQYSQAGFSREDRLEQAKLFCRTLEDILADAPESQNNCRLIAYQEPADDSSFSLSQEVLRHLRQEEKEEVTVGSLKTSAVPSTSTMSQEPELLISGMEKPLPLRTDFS

[6] = target: hSTING^group134 (Homo sapiens, UniProt Q86WV6, A300E/A302V/A350V/D297E/E174G/E362R/E369D/F378L/G344N/H185L/H232R/K347M/K370Q/L189M/L346P/M357L/Q196R/Q276K/Q306R/R191S/S275A/S345A/S353P/S379I/T181M/T354P/T356V/V194G/V343M/V351A/Y182F/Y186H/Y274D); assay: IFN-β luciferase reporter assay in transfected 293T cells; assay type: cell-based; details: 0.18 mM DMXAA (50 μg/ml), 12 hr, versus hSTING^group1234
hSTING^group134, sequence (Q86WV6 1-379 with the stated changes): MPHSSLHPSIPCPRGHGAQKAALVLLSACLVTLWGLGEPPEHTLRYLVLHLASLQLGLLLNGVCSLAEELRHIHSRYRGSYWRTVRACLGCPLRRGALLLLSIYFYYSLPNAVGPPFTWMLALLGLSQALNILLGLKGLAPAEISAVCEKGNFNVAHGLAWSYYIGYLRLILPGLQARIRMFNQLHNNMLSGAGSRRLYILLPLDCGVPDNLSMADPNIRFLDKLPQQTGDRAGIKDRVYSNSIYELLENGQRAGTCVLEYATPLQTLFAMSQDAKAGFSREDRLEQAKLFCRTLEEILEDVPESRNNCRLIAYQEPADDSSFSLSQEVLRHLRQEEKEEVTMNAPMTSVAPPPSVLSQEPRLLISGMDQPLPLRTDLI
In short: (§1)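 HEK293T cells were reverse-transfected with full-length STING plasmids, expressed at moderate levels, plus IFN-β reporter constructs. […] Luciferase was read 12 hr later. Gaussia luciferase was normalized to constitutive firefly luciferase. Values are means of triplicates + SEM, representative of three independent experiments.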

[7] = target: hSTING Q266I (Homo sapiens, UniProt Q86WV6, H232R/Q266I); assay: as above; assay type: cell-based; details: 0.18 mM DMXAA, 12 hr
hSTING Q266I, sequence (Q86WV6 whole entry H232R/Q266I): as the sequence (Q86WV6 whole entry L222R/K224M/T229N/G230I/H232R/D237N/I244V) above, with R222L, M224K, N229T, I230G, N237D, V244I, Q266I counted along it
In short: as §1

[8] = target: hSTING Q266L (Homo sapiens, UniProt Q86WV6, H232R/Q266L); assay: as above; assay type: cell-based; details: 0.18 mM DMXAA, 12 hr
hSTING Q266L, sequence (Q86WV6 whole entry H232R/Q266L): as the sequence (Q86WV6 whole entry L222R/K224M/T229N/G230I/H232R/D237N/I244V) above, with R222L, M224K, N229T, I230G, N237D, V244I, Q266L counted along it
In short: as §1

[9] = target: hSTING G166S (Homo sapiens, UniProt Q86WV6, G166S/H232R); assay: as above; assay type: cell-based; details: 0.18 mM DMXAA, 12 hr
hSTING G166S, sequence (Q86WV6 whole entry G166S/H232R): as the sequence (Q86WV6 whole entry L222R/K224M/T229N/G230I/H232R/D237N/I244V) above, with G166S, R222L, M224K, N229T, I230G, N237D, V244I counted along it
In short: as §1

[10] = target: hSTING I235L (Homo sapiens, UniProt Q86WV6, H232R/I235L); assay: as above; assay type: cell-based; details: 0.18 mM DMXAA, 12 hr
hSTING I235L, sequence (Q86WV6 whole entry H232R/I235L): as the sequence (Q86WV6 whole entry L222R/K224M/T229N/G230I/H232R/D237N/I244V) above, with R222L, M224K, N229T, I230G, I235L, N237D, V244I counted along it
In short: as §1

[11] = target: hSTING Q266V (Homo sapiens, UniProt Q86WV6, H232R/Q266V); assay: as above; assay type: cell-based; details: 0.18 mM DMXAA, 12 hr
hSTING Q266V, sequence (Q86WV6 whole entry H232R/Q266V): as the sequence (Q86WV6 whole entry L222R/K224M/T229N/G230I/H232R/D237N/I244V) above, with R222L, M224K, N229T, I230G, N237D, V244I, Q266V counted along it
In short: as §1

[12] = target: WT hSTING (Homo sapiens, UniProt Q86WV6, H232R); assay: Cytokine/chemokine induction in STING^Gt/Gt BMDCs reconstituted with hSTING; assay type: cell-based; details: 50 µg/ml DMXAA, 3 hr, real-time PCR
WT hSTING, sequence (Q86WV6 whole entry H232R): as the sequence (Q86WV6 whole entry L222R/K224M/T229N/G230I/H232R/D237N/I244V) above, with R222L, M224K, N229T, I230G, N237D, V244I counted along it
In short: (§2)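 STING-deficient BMDCs were derived from STINGGt/Gt mouse bone marrow cultured with GM-CSF for 10 days and plated at 1 × 10^6 cells/well. They were infected with retroviruses expressing hSTING variants, and hSTING levels were checked by western blot. […] IFNB1, CXCL10, CCL5 and IL-6 mRNA were measured by real-time PCR. Data are means ± SEM (n = 3) from one of two experiments.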

[13] = target: hSTING^G230I (Homo sapiens, UniProt Q86WV6, G230I/H232R); assay: as above; assay type: cell-based; details: 50 µg/ml DMXAA, 3 hr, real-time PCR
hSTING^G230I, sequence (Q86WV6 whole entry G230I/H232R): as the sequence (Q86WV6 whole entry L222R/K224M/T229N/G230I/H232R/D237N/I244V) above, with R222L, M224K, N229T, N237D, V244I counted along it
In short: as §2

[14] = target: hSTING^S162A/Q266I (Homo sapiens, UniProt Q86WV6, H232R/Q266I/S162A); assay: as above; assay type: cell-based; details: 50 µg/ml DMXAA, 3 hr, real-time PCR
hSTING^S162A/Q266I, sequence (Q86WV6 whole entry S162A/H232R/Q266I): as the sequence (Q86WV6 whole entry L222R/K224M/T229N/G230I/H232R/D237N/I244V) above, with S162A, R222L, M224K, N229T, I230G, N237D, V244I, Q266I counted along it
In short: as §2

[15] = target: hSTING^S162A/G230I/Q266I (Homo sapiens, UniProt Q86WV6, G230I/H232R/Q266I/S162A); assay: as above; assay type: cell-based; details: 50 µg/ml DMXAA
hSTING^S162A/G230I/Q266I, sequence (Q86WV6 whole entry S162A/G230I/H232R/Q266I): as the sequence (Q86WV6 whole entry L222R/K224M/T229N/G230I/H232R/D237N/I244V) above, with S162A, R222L, M224K, N229T, N237D, V244I, Q266I counted along it
In short: as §2

[16] = target: hSTING^S162A (Homo sapiens, UniProt Q86WV6, H232R/S162A); assay: as above; assay type: cell-based; details: 50 µg/ml DMXAA, 3 hr, real-time PCR
hSTING^S162A, sequence (Q86WV6 whole entry S162A/H232R): as the sequence (Q86WV6 whole entry L222R/K224M/T229N/G230I/H232R/D237N/I244V) above, with S162A, R222L, M224K, N229T, I230G, N237D, V244I counted along it
In short: as §2

[17] = tested on: all hSTING alleles with S162A/Q266I double substitution; assay: IFN-β luciferase reporter assay in transfected 293T cells; assay type: cell-based, human; details: 0.18 mM DMXAA, alleles R232, HAQ, H232, AQ, Q293
In short: as §1

[18] = tested on: non-small-cell lung cancer; details: in combination with paclitaxel and carboplatin; ref Lara et al., 2011; cited from earlier work
[19] = ref Tijono et al., 2013; cited from earlier work

hSTING^group1 (aa 140-379), sequence (Q86WV6 140-379 E174G/T181M/Y182F/H185L/Y186H/L189M/R191S/V194G/Q196R/H232R): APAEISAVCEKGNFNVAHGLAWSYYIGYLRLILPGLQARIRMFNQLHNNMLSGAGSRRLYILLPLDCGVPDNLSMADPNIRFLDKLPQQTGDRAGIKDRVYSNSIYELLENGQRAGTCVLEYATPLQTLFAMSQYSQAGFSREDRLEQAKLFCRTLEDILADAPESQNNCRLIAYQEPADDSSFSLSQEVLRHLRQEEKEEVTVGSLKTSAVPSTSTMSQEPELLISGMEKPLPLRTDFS
wild-type (WT) hSTING, sequence (Q86WV6 140-379 H232R): as the sequence (Q86WV6 140-379 H232R/Y274D/S275A/Q276K/D297E/A300E/A302V/Q306R) above, with D135Y, A136S, K137Q, E158D, E161A, V163A, R167Q counted along it

Structure (SMILES): Cc1ccc2c(=O)c3cccc(CC(=O)O)c3oc2c1C [DMXAA, 5,6-dimethylxanthenone-4-acetic acid]
- binding to DMXAA [1]: no detectable binding
- binding to DMXAA [2]: no detectable binding
- binding to DMXAA [3]: no detectable binding
- binding to DMXAA [4]: no detectable binding
- IFN-β reporter response [5]: showed responsiveness to DMXAA
- IFN-β reporter response [6]: strongly diminished DMXAA activation
- IFN-β induction [7]: conferred DMXAA sensitivity
- IFN-β induction [8]: less pronounced gain
- IFN-β induction [9]: showed no effects
- IFN-β induction [10]: showed no effects
- IFN-β induction [11]: showed no effects
- IFN-β mRNA upregulation [12]: did not induce the upregulation
- increase in IFN-β mRNA levels [13]: 2.6 fold
- increase in IFN-β mRNA levels [14]: 3.1 fold
- increase in IFN-β mRNA levels ([15]; 3 hr, real-time PCR): 4.2 fold
- upregulation of CXCL10, CCL5, and IL-6 mRNAs ([15]; 3 hr, real-time PCR): strongest induction among the four mutants
- CXCL10 production (supernatant, ELISA) ([15]; 18 hr): highest level of CXCL10 production
- increase in IFN-β mRNA levels [16]: 2.2 fold
- DMXAA responsiveness (IFN-β reporter) [17]: able to induce DMXAA responsiveness
- outcome of human phase III trials [18]: failed

Structure (SMILES): Cc1ccc2oc3c(CC(=O)O)cccc3c(=O)c2c1 [7-methyl-XAA]
- activity in human [19]: weak yet human-active

Structure (SMILES): Cc1cccc2oc3c(CC(=O)O)cccc3c(=O)c12 [8-methyl-XAA]
- activity in human [19]: weak yet human-active
